Measurements taken from ChEMBL document CHEMBL5120825, “The azulene scaffold from a medicinal chemist's perspective: Physicochemical and in vitro parameters relevant for drug discovery” (Eur J Med Chem, 2022).
Converted amounts (≈) assume the structure as drawn.

Experiments:
[1] = Photostability of the compound assessed as compound degradation administered as solid irradiated with sun light and measured after 7 days by HPLC analysis
Cytochrome P450 2D6 = Cytochrome P450 2D6 (Homo sapiens, UniProt P10635); experiment: Inhibition of CYP2D6 in human liver microsomes using dextromethorphan as substrate preincubated with compound followed by NADPH addition by LC-MS/MS analysis; type: ADME, Microsome
Cytochrome P450 2D6, sequence (P10635 whole entry): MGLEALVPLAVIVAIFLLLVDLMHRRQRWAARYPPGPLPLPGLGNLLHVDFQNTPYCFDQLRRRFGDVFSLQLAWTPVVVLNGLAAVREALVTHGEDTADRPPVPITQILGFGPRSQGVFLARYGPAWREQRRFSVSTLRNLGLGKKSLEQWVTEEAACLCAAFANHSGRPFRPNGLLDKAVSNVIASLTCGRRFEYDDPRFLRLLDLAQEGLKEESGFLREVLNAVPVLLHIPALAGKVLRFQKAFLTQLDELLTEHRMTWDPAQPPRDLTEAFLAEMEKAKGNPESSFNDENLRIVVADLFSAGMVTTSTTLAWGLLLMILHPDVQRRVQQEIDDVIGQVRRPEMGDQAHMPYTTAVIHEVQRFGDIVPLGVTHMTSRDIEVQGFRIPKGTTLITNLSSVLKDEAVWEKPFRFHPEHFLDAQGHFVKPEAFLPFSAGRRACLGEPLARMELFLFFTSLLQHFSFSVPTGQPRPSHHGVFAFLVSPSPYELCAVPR

[2] = Dissociation constant, pKa of the compound by dip probe absorption spectroscopy; type: physicochemical
Cytochrome P450 3A4 = Cytochrome P450 3A4 (Homo sapiens, UniProt P08684); experiment: Inhibition of CYP3A4 in human liver microsomes using midazolam as substrate preincubated with compound followed by NADPH addition by LC-MS/MS analysis; type: ADME, Microsome
Cytochrome P450 3A4, sequence (P08684 whole entry): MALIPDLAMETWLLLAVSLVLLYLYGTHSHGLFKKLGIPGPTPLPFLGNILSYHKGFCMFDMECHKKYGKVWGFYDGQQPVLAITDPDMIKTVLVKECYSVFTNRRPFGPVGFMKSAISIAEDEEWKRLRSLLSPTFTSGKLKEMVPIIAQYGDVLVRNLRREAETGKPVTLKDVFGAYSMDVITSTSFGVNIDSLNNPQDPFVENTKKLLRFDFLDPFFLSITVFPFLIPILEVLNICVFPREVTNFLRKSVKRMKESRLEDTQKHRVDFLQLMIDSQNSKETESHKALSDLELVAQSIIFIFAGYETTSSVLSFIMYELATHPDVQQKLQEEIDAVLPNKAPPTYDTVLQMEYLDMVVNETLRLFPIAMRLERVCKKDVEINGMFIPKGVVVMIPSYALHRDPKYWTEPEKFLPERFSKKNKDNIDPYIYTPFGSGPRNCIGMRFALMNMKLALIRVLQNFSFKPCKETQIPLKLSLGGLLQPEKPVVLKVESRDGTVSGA

Cytochrome P450 2C19 = Cytochrome P450 2C19 (Homo sapiens, UniProt P33261); experiment: Inhibition of CYP2C19 in human liver microsomes using mephenytoin as substrate preincubated with compound followed by NADPH addition by LC-MS/MS analysis; type: ADME, Microsome
Cytochrome P450 2C19, sequence (P33261 whole entry): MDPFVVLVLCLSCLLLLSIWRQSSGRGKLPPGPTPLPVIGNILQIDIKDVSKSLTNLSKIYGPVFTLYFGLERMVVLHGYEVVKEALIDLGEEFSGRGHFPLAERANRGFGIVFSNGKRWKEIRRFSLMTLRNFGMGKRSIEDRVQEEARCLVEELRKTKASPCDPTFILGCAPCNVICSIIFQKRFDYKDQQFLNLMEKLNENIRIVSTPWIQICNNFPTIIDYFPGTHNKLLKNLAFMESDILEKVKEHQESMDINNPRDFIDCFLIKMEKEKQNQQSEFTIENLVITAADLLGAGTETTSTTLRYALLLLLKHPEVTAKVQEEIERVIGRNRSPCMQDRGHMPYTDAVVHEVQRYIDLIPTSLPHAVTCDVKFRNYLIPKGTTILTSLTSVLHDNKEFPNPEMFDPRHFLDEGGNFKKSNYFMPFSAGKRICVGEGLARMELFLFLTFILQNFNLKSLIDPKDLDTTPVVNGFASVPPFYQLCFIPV

Cytochrome P450 2C9 = Cytochrome P450 2C9 (Homo sapiens, UniProt P11712); experiment: Inhibition of CYP2C9 in human liver microsomes using diclofenac as substrate preincubated with compound followed by NADPH addition by LC-MS/MS analysis; type: ADME, Microsome
Cytochrome P450 2C9, sequence (P11712 whole entry): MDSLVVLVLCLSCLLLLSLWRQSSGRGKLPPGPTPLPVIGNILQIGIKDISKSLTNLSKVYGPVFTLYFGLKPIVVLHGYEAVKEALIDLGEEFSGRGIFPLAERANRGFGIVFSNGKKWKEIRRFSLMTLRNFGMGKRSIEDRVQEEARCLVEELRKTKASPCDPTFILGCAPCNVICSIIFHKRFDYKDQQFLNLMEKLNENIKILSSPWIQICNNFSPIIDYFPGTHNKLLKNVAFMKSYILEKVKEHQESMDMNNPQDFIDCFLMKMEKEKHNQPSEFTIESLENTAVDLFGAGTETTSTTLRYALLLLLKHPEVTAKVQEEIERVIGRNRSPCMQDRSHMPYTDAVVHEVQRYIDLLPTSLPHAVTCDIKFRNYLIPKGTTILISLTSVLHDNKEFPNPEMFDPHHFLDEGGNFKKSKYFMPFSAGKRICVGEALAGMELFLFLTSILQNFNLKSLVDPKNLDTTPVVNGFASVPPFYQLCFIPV

[3] = Stability of the compound at pH 7.4 assessed as half life measured after 24 hrs in presence of GSH by HPLC analysis; type: physicochemical; conditions: solution with GSH
Cytochrome P450 2C8 = biological target: T1, Cytochrome P450 2C8 (Homo sapiens, UniProt P10632); experiment: Inhibition of CYP2C8 in human liver microsomes using amodiaquine as substrate preincubated with compound followed by NADPH addition by LC-MS/MS analysis; type: ADME, Microsome
T1 sequence (P10632 whole entry): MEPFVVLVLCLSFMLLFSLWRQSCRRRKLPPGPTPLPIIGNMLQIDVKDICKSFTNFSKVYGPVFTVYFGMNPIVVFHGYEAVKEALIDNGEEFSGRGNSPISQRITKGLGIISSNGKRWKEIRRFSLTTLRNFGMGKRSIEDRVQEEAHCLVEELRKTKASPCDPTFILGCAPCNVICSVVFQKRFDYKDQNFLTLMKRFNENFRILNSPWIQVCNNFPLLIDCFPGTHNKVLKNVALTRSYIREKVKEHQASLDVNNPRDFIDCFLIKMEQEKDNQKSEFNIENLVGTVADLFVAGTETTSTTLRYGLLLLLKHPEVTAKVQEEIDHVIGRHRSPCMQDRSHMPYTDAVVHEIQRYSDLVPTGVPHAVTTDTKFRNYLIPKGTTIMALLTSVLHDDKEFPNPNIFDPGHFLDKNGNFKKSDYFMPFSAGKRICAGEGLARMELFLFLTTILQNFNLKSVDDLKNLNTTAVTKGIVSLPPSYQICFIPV

[4] = Photostability of the compound at pH 4.1 assessed as compound degradation administered as solution irradiated with sun light and measured after 7 days by HPLC analysis; type: physicochemical; conditions: time 7 day, read-out: Drug degradation
Outline: (§1)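 Compound in solution was kept for 7 days under "mild" light-stress conditions, with no pH adjustment. The pH listed for each compound is the solution's own intrinsic pH. Result is % degradation of parent.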

[5] = Metabolic stability in human liver microsomes assessed as hepatic blood flow at 1 uM preincubated with compound followed by NADPH addition by LC-MS/MS analysis; type: ADME, Microsome; conditions: read-out: QH
[6] = Photostability of the compound at pH 7.2 assessed as compound degradation administered as solution irradiated with sun light and measured after 7 days by HPLC analysis; type: physicochemical; conditions: time 7 day, read-out: Drug degradation; outline: as §1
[7] = Aqueous solubility of the compound at pH 2.2 incubated for 24 hrs under shaking condition by LC-UV analysis; type: physicochemical; conditions: aqueous medium
Outline: (§2)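 The highest concentration tested was 250 μM, so results are capped at that level. Values are reported in µg/ml.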

[8] = Lipophilicity, logP of the compound; type: physicochemical; conditions: octanol/water; read-out: logP
[9] = Aqueous solubility of the compound at pH 6.8 incubated for 24 hrs under shaking condition by LC-UV analysis; type: physicochemical; conditions: aqueous medium; outline: as §2
[10] = Permeability of the compound at pH 7.4 by PAMPA assay; type: ADME; conditions: read-out: permeability
[11] = Aqueous solubility of the compound at pH 4.5 incubated for 24 hrs under shaking condition by LC-UV analysis; type: physicochemical; conditions: aqueous medium; outline: as §2
[12] = Octanol-water partition coefficient, logD of the compound at pH 2 by HPLC analysis; type: physicochemical; conditions: read-out: logD
[13] = Octanol-water partition coefficient, logD of the compound at pH 11 by HPLC analysis; type: physicochemical; conditions: read-out: logD
[14] = Hydrolytic stability of the compound in aqueous HCl assessed as compound decomposition measured after 3 days by HPLC analysis; type: physicochemical; conditions: time 3 day, read-out: Drug degradation
Outline: (§3)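 Compound was held for 3 days at 40 °C in 0.1 M HCl in water or in aqueous buffer at pH 7.4. Dissolution was confirmed by eye, and decomposition is reported as % loss of parent.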

[15] = Hydrolytic stability of the compound in aqueous buffer at pH 7.4 assessed as compound decomposition measured after 3 days by HPLC analysis; type: physicochemical; conditions: time 3 day, read-out: Drug degradation; outline: as §3
[16] = Photostability of the compound at pH 5.3 assessed as compound degradation administered as solution irradiated with sun light and measured after 7 days by HPLC analysis; type: physicochemical; conditions: time 7 day, read-out: Drug degradation; outline: as §1
[17] = Photostability of the compound at pH 5.8 assessed as compound degradation administered as solution irradiated with sun light and measured after 7 days by HPLC analysis; type: physicochemical; conditions: time 7 day, read-out: Drug degradation; outline: as §1
[18] = Photostability of the compound at pH 8.7 assessed as compound degradation administered as solution irradiated with sun light and measured after 7 days by HPLC analysis; type: physicochemical; conditions: time 7 day, read-out: Drug degradation; outline: as §1
[19] = Photostability of the compound at pH 4.0 assessed as compound degradation administered as solution irradiated with sun light and measured after 7 days by HPLC analysis; type: physicochemical; conditions: time 7 day, read-out: Drug degradation; outline: as §1

| SMILES | degraded at 168 h [1] [%] | IC50 (Cytochrome P450 2D6) [µM] | pKa [2] | IC50 (Cytochrome P450 3A4) [µM] | IC50 (Cytochrome P450 2C19) [µM] | IC50 (Cytochrome P450 2C9) [µM] | half-life [3] [days] | IC50 (Cytochrome P450 2C8) [µM] | hepatic extraction ratio at 1 µM [5] | solubility thermodynamic at 24 h [7] [µg/mL] | logP [8] | solubility thermodynamic at 24 h [9] [µg/mL] | Papp [10] [×10⁻⁶ cm/s] | solubility thermodynamic at 24 h [11] [µg/mL] | logD [12] | logD [13] | degraded at 72 h [14] [%] | degraded at 72 h [15] [%] | further results |
| --- | --- | --- | --- | --- | --- | --- | --- | --- | --- | --- | --- | --- | --- | --- | --- | --- | --- | --- | --- |
| CN1CCN(C(=O)c2ccc3ccc(C(=O)c4ccccc4)c-3cc2)CC1 | < 0.5 | > 50 | – | > 50 | > 50 | 39 | – | > 50 | 0.48 | > 90 | 3 | > 73 | 8.4 | 67 (≈ 187 µM) | 1.2 | 1.2 | – | – | degraded at 168 h [6]: < 0.5% |
| O=C(NCCO)c1ccc2ccc(C(=O)c3ccccc3)c-2cc1 | < 0.5 | > 50 | – | > 50 | > 50 | > 50 | – | > 50 | < 0.23 | 14 (≈ 43.8 µM) | 2.2 | 4 (≈ 12.5 µM) | 1.8 | 6 (≈ 18.8 µM) | 2.3 | 2.2 | – | – | degraded at 168 h [17]: < 0.5% |
| c1cc2ccc(CN3CCCCC3)ccc-2c1 | < 0.5 | 17 | – | > 50 | 2.3 | > 50 | – | > 50 | 0.75 | > 56 | > 5.5 | 31 (≈ 138 µM) | 3.4 | – | 0.8 | > 5.5 | – | – | degraded at 168 h [18]: 3.5% |

Further lines, with some results ahead:

| degraded at 168 h [1] [%] | IC50 (Cytochrome P450 2D6) [µM] | pKa [2] | IC50 (Cytochrome P450 3A4) [µM] | IC50 (Cytochrome P450 2C19) [µM] | IC50 (Cytochrome P450 2C9) [µM] | half-life [3] [days] | IC50 (Cytochrome P450 2C8) [µM] | hepatic extraction ratio at 1 µM [5] | solubility thermodynamic at 24 h [7] [µg/mL] | logP [8] | solubility thermodynamic at 24 h [9] [µg/mL] | Papp [10] [×10⁻⁶ cm/s] | solubility thermodynamic at 24 h [11] [µg/mL] | logD [12] | logD [13] | degraded at 72 h [14] [%] | degraded at 72 h [15] [%] | SMILES | further results |
| --- | --- | --- | --- | --- | --- | --- | --- | --- | --- | --- | --- | --- | --- | --- | --- | --- | --- | --- | --- |
| < 0.5 | > 50 | 3.2 | > 50 | > 50 | > 50 | > 41.7 | > 50 | – | – | – | – | – | – | – | – | – | – | O=C(O)c1ccc2ccc(C(=O)c3ccccc3)c-2cc1 | degraded at 168 h [4]: < 0.5% |
| < 0.5 | – | – | – | – | – | > 41.7 | – | 0.27 | > 44 | 2.2 | > 43 | 8.7 | > 45 | 2.5 | 2.2 | 2 | < 0.5 | CN(C)C(=O)Cc1ccc2cccc-2cc1 | degraded at 168 h [16]: 12% |
| < 0.5 | – | 3.5 | – | – | – | > 41.7 | – | – | – | – | – | – | – | – | – | 1.5 | < 0.5 | O=C(O)c1ccc2cccc-2cc1 | degraded at 168 h [19]: < 0.5% |
